Experiment [1] addresses T1, 5-hydroxytryptamine receptor 6 (Homo sapiens, UniProt P50406). Put plainly: Binding affinity for human 5-hydroxytryptamine 6 receptor.
For experiment [2], the target named is T1, 5-hydroxytryptamine receptor 6. Put plainly: Agonist activity against cAMP accumulation in C6 cells expressing 5-hydroxytryptamine 6 receptor. Format: functional, cell-based. As to conditions: Rattus norvegicus, filed as agonist. On the technique in general: Cyclic AMP is a second messenger, typically raised through Gs and lowered through Gi signalling.

For experiment [3] the target is unchanged. In words: Inhibition of [3H]LSD binding to human 5-hydroxytryptamine 6 receptor expressed in HEK293 cells. It is filed as cell-based. A digest of the protocol:
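Bound ligand collected on polyethylenimine-pretreated glass fiber filters, washed with 50 mM Tris Cl pH 7.4, counted by liquid scintillation. Nonspecific binding defined with 100 µM serotonin. Competition data fitted by LIGAND; triplicate determinations per point.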

The target is the same in experiment [4]. In words: Partial agonist activity against cAMP accumulation in C6 cells expressing 5-hydroxytryptamine 6 receptor. It is filed as functional, cell-based. As to conditions: Rattus norvegicus, filed as partial agonist.

Experimental findings from ChEMBL document CHEMBL1145196, “Medicinal chemistry driven approaches toward novel and selective serotonin 5-HT6 receptor ligands” (J Med Chem, 2005) are described below.

T1 sequence (P50406 whole entry): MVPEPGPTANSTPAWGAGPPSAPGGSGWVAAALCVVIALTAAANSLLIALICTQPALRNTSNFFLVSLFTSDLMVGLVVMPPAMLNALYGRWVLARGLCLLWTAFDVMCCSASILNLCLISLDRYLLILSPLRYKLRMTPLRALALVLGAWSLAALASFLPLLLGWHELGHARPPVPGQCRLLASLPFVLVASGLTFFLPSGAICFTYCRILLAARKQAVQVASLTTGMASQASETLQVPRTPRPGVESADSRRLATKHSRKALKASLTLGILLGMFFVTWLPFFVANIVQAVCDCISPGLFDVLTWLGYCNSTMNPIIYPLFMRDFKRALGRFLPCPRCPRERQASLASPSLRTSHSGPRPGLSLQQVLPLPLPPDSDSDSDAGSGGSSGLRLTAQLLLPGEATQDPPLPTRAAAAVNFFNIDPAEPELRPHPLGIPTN

In experiment [1], `CC(C)C[C@H]1C(=O)N2CCC[C@H]2[C@]2(O)O[C@](NC(=O)[C@@H]3C=C4c5cccc6[nH]c(Br)c(c56)C[C@H]4N(C)C3)(C(C)C)C(=O)N12` [BROMOCRIPTINE] gave a Ki of less than 50 nM.

Take `COc1ccc2c(c1)c(CCN(C)C)cn2S(=O)(=O)c1ccccc1`: in experiment [1], the Ki was less than 50 nM.

`CCN(CC)CCc1c[nH]c2ccc(NS(=O)(=O)c3ccc(-c4ccccc4)cc3)cc12`: the Activity result in experiment [2] was “Agonist”.

For the compound `CN1CC=C(c2cn(S(=O)(=O)c3cccc4ccccc34)c3ccc(F)cc23)CC1`, in experiment [1], the inhibition constant Ki was less than 50 nM.

`CCN(CC)CCc1c[nH]c2ccc(NS(=O)(=O)c3cccc4c(Cl)cccc34)cc12` registered a Ki in experiment [3] of 3.3 nM. In addition, the Activity entry in experiment [4] is “Partial agonist”.

Turning to `CCc1[nH]c2ccc(OC)cc2c1CCN(C)C`, the Ki in experiment [1] is less than 50 nM.

In experiment [3], `CCN(CC)CCc1c[nH]c2ccc(NS(=O)(=O)c3sc4ccc(Cl)cc4c3C)cc12` registered a Ki of 0.3 nM. Besides, the Activity result in experiment [2] was “Agonist”.

In turn, `Cc1c(S(=O)(=O)Nc2ccc3[nH]cc(CCN4CCCC4)c3c2)sc2ccc(Cl)cc12` yielded a Ki in experiment [3] of 4 nM. Besides, the Activity result in experiment [4] was “Partial agonist”.

`CCN(CC)CCc1c[nH]c2ccc(NS(=O)(=O)c3cc(Cl)cc(Cl)c3)cc12`: the Activity entry in experiment [4] is “Partial agonist”.

Take `CCCN(CCC)CCc1c[nH]c2ccc(NS(=O)(=O)c3sc4ccc(Cl)cc4c3C)cc12`: affinity in experiment [3] was put at a Ki of 0.5 nM. Besides, the Activity result in experiment [4] is “Partial agonist”.

As for `CN1CCN(C2=Nc3ccccc3Oc3ccc(Cl)cc32)CC1` [LOXAPINE], the inhibition constant (Ki) in experiment [1] was less than 50 nM.

The compound `Cc1c(S(=O)(=O)Nc2ccc3[nH]cc(CCN(C)C)c3c2)sc2ccc(Cl)cc12` had a Ki in experiment [3] of 0.1 nM. Also, the Activity entry in experiment [2] is “Agonist”.

Compound `CCCN(CCC)CCc1c[nH]c2ccc(NS(=O)(=O)c3ccc4ccccc4c3)cc12` registered an inhibition constant Ki in experiment [3] of 3.9 nM. Besides, the Activity result in experiment [4] is “Partial agonist”.

In experiment [1], `CN1CCN(C2Cc3ccccc3Sc3ccc(Cl)cc32)CC1` (stereo not drawn) [CLOROTEPINE] returned a Ki of less than 50 nM.

Consider `CN(C)CCc1c[nH]c2ccc(NS(=O)(=O)c3cccc4ccccc34)cc12`, for which the affinity in experiment [3] corresponds to a Ki of 0.8 nM. Moreover, the Activity result in experiment [4] is “Partial agonist”.

Take `OCCN1CCN(CCCN2c3ccccc3Sc3ccc(C(F)(F)F)cc32)CC1` [FLUPHENAZINE]: the Ki in experiment [1] was less than 50 nM.

`CN(C)CCc1c[nH]c2ccc(NS(=O)(=O)c3c(Cl)nc4sccn34)cc12`: the Activity result in experiment [4] was “Partial agonist”.

As for `O=S(=O)(Nc1ccc2[nH]cc(CCN3CCCC3)c2c1)c1ccc2ccccc2c1`, the Ki in experiment [3] stood at 4.3 nM. Further, the Activity entry in experiment [4] was “Partial agonist”.

`CN(C)CCc1c[nH]c2ccc(NS(=O)(=O)c3ccc(-c4ccccc4)cc3)cc12` came in with a Ki in experiment [3] of 0.4 nM. Besides, in experiment [2], the Activity entry is “Agonist”.

As a reminder, the Ki is the dissociation constant of the complex between target and ligand, obtained from inhibition or displacement. Read a low Ki as a stronger hold on the target.
